This note sets out measurements from the array DNA melting data of Ke et al. (doi:10.1101/2024.01.08.574731).

Series [1] in a line: folding enthalpy; higher = less favourable; fluorescence melt of hairpins on a sequencing array, two-state fit. As to conditions: sodium 0.088 M. The method, boiled down: (§1)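 In 50 mM Na-HEPES pH 8.0 containing 25 mM NaCl, hairpins from the library on a sequenced MiSeq flow cell were imaged for Cy3 fluorescence at 2.5 °C steps up to 60 °C, with Cy3 and quencher oligos annealed. After normalisation to pre-quench Cy3 and to control constructs, two-state fits with bootstrapping gave melting temperature and folding enthalpy. Four replicates were combined by inverse-variance weighting, and fitted temperatures were shifted up by 9.35 °C to match UV melts.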

Series [2] in a line: melting temperature; fluorescence melt of hairpins on a sequencing array, two-state fit, raised by 9.35 °C to match UV melts. The following applies: sodium 0.088 M. The method, boiled down:
as §1

As for GGGGACGAAAGTCATCCC ((((((....)))..))), the folding enthalpy in series [1] is -12.6 kcal/mol. In series [2], the Tm is 45.6 °C.
GGGGACGAAAGTCCTCCC ((((((....)))..))): the folding enthalpy in series [1] was -10.8 kcal/mol. Moreover, the Tm in series [2] worked out at 48.3 °C.
On to GGGGACGAAAGTCGCCC ((((((....))).))), for which the folding enthalpy in series [1] was -13.9 kcal/mol. Moreover, in series [2], the Tm is 64.9 °C.
For GGGGACGAAAGTCTGCCC ((((((....)))..))), in that order: -14.4 kcal/mol and 44.1 °C.
As for GGGGACGCGAAAGCGCCC (((..(((....)))))), the folding enthalpy in series [1] is -12.9 kcal/mol. Moreover, the Tm in series [2] stood at 60 °C.
As for GGGGATGGAAACGTCTCC ((.((.(....).)).)), the folding enthalpy in series [1] was -26 kcal/mol. For the same sequence, in series [2], the Tm stood at 36.5 °C.
GGGGATTCGAAAGAACCC (((..(((....)))))): the folding enthalpy in series [1] was -20.5 kcal/mol. In addition, the Tm in series [2] was found to be 47.4 °C.
For GGGGCCGAAAGGCGGCCC ((((((....)))..))) the same measures were -15.1 kcal/mol and 68.2 °C.
GGGGCCGCGAAAGCGCCC (((..(((....)))))): in series [1], the folding enthalpy is -11 kcal/mol. Further, the Tm in series [2] came out at 66 °C.
In the case of GGGGCCGGAAACAGCCCC (((((.(....).))))), in series [1], the folding enthalpy is -41.3 kcal/mol. Further, in series [2], the Tm was 57 °C.
Consider GGGGCCGGAAACGGCCTC (.(((((....))))).), for which the folding enthalpy in series [1] was -10.4 kcal/mol. The Tm in series [2] came to 69.2 °C.
With GGGGCGACGAAAGTCCCC (((..(((....)))))), the folding enthalpy in series [1] is -16.4 kcal/mol. Besides, the Tm in series [2] came to 56 °C.
In the case of GGGGCGGCGAAAGCCCCC (((..(((....)))))), the folding enthalpy in series [1] was -16.6 kcal/mol. In addition, the Tm in series [2] worked out at 64 °C.
For the sequence GGGGCGGGAAACCACCCC ((((.((....)).)))), the folding enthalpy in series [1] was -52 kcal/mol. Also, the Tm in series [2] is 55 °C.
Regarding GGGGCTACGAAAGTACCC (((..(((....)))))), in series [1], the folding enthalpy is -22.1 kcal/mol. In series [2], the Tm worked out at 48 °C.
As to GGGGCTCCGAAAGGACCC (((..(((....)))))), the folding enthalpy in series [1] was -35.3 kcal/mol. Further, the Tm in series [2] was 56.9 °C.
For GGGGCTGCGAAAGCACCC (((..(((....)))))), in that order: -24.5 kcal/mol and 62.5 °C.
For the sequence GGGGCTGGAAACAACCCC ((((.((....)).)))), in series [1], the folding enthalpy was -41.2 kcal/mol. In addition, in series [2], the Tm stood at 49.2 °C.
GGGGCTGGAAACAGCCTC (.(((((....))))).): the folding enthalpy in series [1] is -14.4 kcal/mol. In series [2], the Tm turned out to be 59.8 °C.
Regarding GGGGCTGGAAACAGCTCC ((.((((....)))).)), in series [1], the folding enthalpy is -28.5 kcal/mol. Further, the Tm in series [2] came out at 57.7 °C.
Take GGGGCTGGAAACGGCTCC ((.((.(....).)).)): the folding enthalpy in series [1] is -38.7 kcal/mol. In addition, in series [2], the Tm turned out to be 48.6 °C.
For GGGGGCGAAAGCCAACCC ((((((....)))..))), in that order: -17.9 kcal/mol and 52.7 °C.
As for GGGGGCGAAAGCCCACCC ((((((....)))..))), in series [1], the folding enthalpy was -10.1 kcal/mol. The Tm in series [2] is 57.3 °C.
As for GGGGGCGAAAGCCCGCCC ((((((....)))..))), in series [1], the folding enthalpy was -9.36 kcal/mol. Besides, the Tm in series [2] was 55.6 °C.
For GGGGGCGGAAACGCCTCC ((.((((....)))).)), in that order: -24.1 kcal/mol and 66.7 °C.
On to GGGGGTCGAAAGACGCCC (((.(((....))).))), for which the folding enthalpy in series [1] was -21.5 kcal/mol. Moreover, the Tm in series [2] came to 68.7 °C.
As for GGGGGTGGAAACACCCTC (.(((((....))))).), in series [1], the folding enthalpy was -16.7 kcal/mol. Also, the Tm in series [2] is 64.5 °C.
GGGGGTGGAAACATCCCC ((((.((....)).)))): the folding enthalpy in series [1] was -34.7 kcal/mol. Moreover, the Tm in series [2] came to 56.8 °C.
Consider GGGGGTGGAAACGCTCCC (((.(.(....).).))), for which the folding enthalpy in series [1] was -25.9 kcal/mol. The Tm in series [2] was 47.1 °C.
For GGGGTACGAAAGTAGCCC (((.(((....))).))) the same measures were -42.7 kcal/mol and 67.7 °C.
For GGGGTAGAAATACCCC ((((((....)))))) the same measures were -34.9 kcal/mol and 60.4 °C.
As for GGGGTAGCGAAAGCTCCC (((..(((....)))))), the folding enthalpy in series [1] is -23.2 kcal/mol. In addition, the Tm in series [2] stood at 58.4 °C.
For GGGGTAGGAAACTACCCC (((((((....))))))), in that order: -25.7 kcal/mol and 67.2 °C.
As to GGGGTCGAAAGACGACCC ((((((....)))..))), the folding enthalpy in series [1] was -19.6 kcal/mol. In addition, the Tm in series [2] was determined as 61.8 °C.
Regarding GGGGTCGAAAGACGCCCC ((((((....)))..))), in series [1], the folding enthalpy was -13 kcal/mol. The Tm in series [2] stood at 60.2 °C.
For the sequence GGGGTCGAAAGACGGCCC ((((((....)))..))), in series [1], the folding enthalpy is -22.1 kcal/mol. The Tm in series [2] amounted to 48.9 °C.
